In ChEMBL document CHEMBL4819122, “Novel 4-(piperazin-1-yl)quinolin-2(1H)-one bearing thiazoles with antiproliferative activity through VEGFR-2-TK inhibition” (Bioorg Med Chem, 2021):
The source made the active and inactive calls. The calls are words filed in the database; no cut-off is given here.

Assays:
MDA-MB-231 = assay: Cytotoxicity against human MDA-MB-231 assessed as growth inhibition at 10 uM by NCI protocol relative to control; format: functional; details: read-out: GI
How it was run: (§1)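 Run by NCI as a single-dose screen at 10 μM across the sixty-cell-line panel, which covers nine human tumour tissue types. The read-out is percent growth inhibition of treated cells relative to untreated cells.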

DU-145 = assay: Cytotoxicity against human DU-145 assessed as growth inhibition at 10 uM by NCI protocol relative to control; format: functional; details: read-out: GI; how it was run: as §1
U-251 = assay: Cytotoxicity against human U251 assessed as growth inhibition at 10 uM by NCI protocol relative to control; format: functional; details: read-out: GI
How it was run: (§2)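 Run by the NCI under its standard protocol: one dose of 10 μM against a sixty-line panel from nine human tumour tissues. Result given as percent growth inhibition of treated cells relative to untreated cells.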

HL-60 = assay: Cytotoxicity against human HL60 assessed as growth inhibition at 10 uM by NCI protocol relative to control; format: functional; details: read-out: GI; how it was run: as §1
NCI-H23 = assay: Cytotoxicity against human NCI-H23 assessed as growth inhibition at 10 uM by NCI protocol relative to control; format: functional; details: read-out: GI; how it was run: as §1
T47D = assay: Cytotoxicity against human T-47D assessed as growth inhibition at 10 uM by NCI protocol relative to control; format: functional; details: read-out: GI; how it was run: as §2
OVCAR-3 = assay: Cytotoxicity against human OVCAR-3 assessed as growth inhibition at 10 uM by NCI protocol relative to control; format: functional; details: read-out: GI; how it was run: as §1
COLO 205 = assay: Cytotoxicity against human COLO 205 assessed as growth inhibition at 10 uM by NCI protocol relative to control; format: functional; details: read-out: GI; how it was run: as §1
MDA-MB-435 = assay: Cytotoxicity against human MDA-MB-435 assessed as growth inhibition at 10 uM by NCI protocol relative to control; format: functional, cell-based; how it was run: as §1
HCT-116 = assay: Cytotoxicity against human HCT-116 assessed as growth inhibition at 10 uM by NCI protocol relative to control; format: functional; details: read-out: GI; how it was run: as §1
SN12C = assay: Cytotoxicity against human SN12C assessed as growth inhibition at 10 uM by NCI protocol relative to control; format: functional; details: read-out: GI; how it was run: as §2
CCRF-CEM = assay: Cytotoxicity against human CCRF-CEM assessed as growth inhibition at 10 uM by NCI protocol relative to control; format: functional; details: read-out: GI; how it was run: as §1
OVCAR-4 = assay: Cytotoxicity against human OVCAR-4 assessed as growth inhibition at 10 uM by NCI protocol relative to control; format: functional; details: read-out: GI; how it was run: as §1
UO-31 = assay: Cytotoxicity against human UO31 assessed as growth inhibition at 10 uM by NCI protocol relative to control; format: functional; details: read-out: GI; how it was run: as §2
A549 = assay: Cytotoxicity against human A549 assessed as growth inhibition at 10 uM by NCI protocol relative to control; format: functional; details: read-out: GI; how it was run: as §1
786-0 = assay: Cytotoxicity against human 786-0 assessed as growth inhibition at 10 uM by NCI protocol relative to control; format: functional; details: read-out: GI; how it was run: as §1
SK-MEL-5 = assay: Cytotoxicity against human SK-MEL-5 assessed as growth inhibition at 10 uM by NCI protocol relative to control; format: functional; details: read-out: GI; how it was run: as §1
PC-3 = assay: Cytotoxicity against human PC3 assessed as growth inhibition at 10 uM by NCI protocol relative to control; format: functional; details: read-out: GI; how it was run: as §1
ACHN = assay: Cytotoxicity against human ACHN assessed as growth inhibition at 10 uM by NCI protocol relative to control; format: functional; details: read-out: GI; how it was run: as §1
SR = assay: Cytotoxicity against human SR assessed as growth inhibition at 10 uM by NCI protocol relative to control; format: functional; details: read-out: GI; how it was run: as §2
TK-10 = assay: Cytotoxicity against human TK-10 assessed as growth inhibition at 10 uM by NCI protocol relative to control; format: functional; details: read-out: GI; how it was run: as §2
HT-29 = assay: Cytotoxicity against human HT29 assessed as growth inhibition at 10 uM by NCI protocol relative to control; format: functional; details: read-out: GI; how it was run: as §1
SW-620 = assay: Cytotoxicity against human SW-620 assessed as growth inhibition at 10 uM by NCI protocol relative to control; format: functional; details: read-out: GI; how it was run: as §2
OVCAR-8 = assay: Cytotoxicity against human OVCAR-8 assessed as growth inhibition at 10 uM by NCI protocol relative to control; format: functional; details: read-out: GI; how it was run: as §1
KM12 = assay: Cytotoxicity against human KM12 assessed as growth inhibition at 10 uM by NCI protocol relative to control; format: functional; details: read-out: GI; how it was run: as §1
SK-MEL-28 = assay: Cytotoxicity against human SK-MEL-28 assessed as growth inhibition at 10 uM by NCI protocol relative to control; format: functional; details: read-out: GI; how it was run: as §1
UACC-62 = assay: Cytotoxicity against human UACC-62 assessed as growth inhibition at 10 uM by NCI protocol relative to control; format: functional; details: read-out: GI; how it was run: as §2
RXF 393 = assay: Cytotoxicity against human RXF 393 assessed as growth inhibition at 10 uM by NCI protocol relative to control; format: functional; details: read-out: GI; how it was run: as §1
EKVX = assay: Cytotoxicity against human EKVX assessed as growth inhibition at 10 uM by NCI protocol relative to control; format: functional; details: read-out: GI; how it was run: as §1
MOLT-4 = assay: Cytotoxicity against human MOLT-4 assessed as growth inhibition at 10 uM by NCI protocol relative to control; format: functional; details: read-out: GI; how it was run: as §1
HOP-92 = assay: Cytotoxicity against human HOP-92 assessed as growth inhibition at 10 uM by NCI protocol relative to control; format: functional; details: read-out: GI; how it was run: as §1
IGROV-1 = assay: Cytotoxicity against human IGROVI assessed as growth inhibition at 10 uM by NCI protocol relative to control; format: functional; details: read-out: GI; how it was run: as §1
SNB-75 = assay: Cytotoxicity against human SNB-75 assessed as growth inhibition at 10 uM by NCI protocol relative to control; format: functional; details: read-out: GI; how it was run: as §2
Malme-3M = assay: Cytotoxicity against human MALME-3M assessed as growth inhibition at 10 uM by NCI protocol relative to control; format: functional; details: read-out: GI; how it was run: as §1
SF-295 = assay: Cytotoxicity against human SF-295 assessed as growth inhibition at 10 uM by NCI protocol relative to control; format: functional; details: read-out: GI; how it was run: as §1
MCF7 = assay: Cytotoxicity against human MCF7 assessed as growth inhibition at 10 uM by NCI protocol relative to control; format: functional; details: read-out: GI; how it was run: as §1
Hs-578T = assay: Cytotoxicity against human HS 578T assessed as growth inhibition at 10 uM by NCI protocol relative to control; format: functional; details: read-out: GI; how it was run: as §1
K562 = assay: Cytotoxicity against human K-562 assessed as growth inhibition at 10 uM by NCI protocol relative to control; format: functional; details: read-out: GI; how it was run: as §1
SNB-19 = assay: Cytotoxicity against human SNB-19 assessed as growth inhibition at 10 uM by NCI protocol relative to control; format: functional; details: read-out: GI; how it was run: as §2
MDA-MB-468 = assay: Cytotoxicity against human MDA-MB-468 assessed as growth inhibition at 10 uM by NCI protocol relative to control; format: functional; details: read-out: GI; how it was run: as §1
NCI-H226 = assay: Cytotoxicity against human NCI-H226 assessed as growth inhibition at 10 uM by NCI protocol relative to control; format: functional; details: read-out: GI; how it was run: as §1
NCI-H322M = assay: Cytotoxicity against human NCI-H322M assessed as growth inhibition at 10 uM by NCI protocol relative to control; format: functional; details: read-out: GI; how it was run: as §1

How did the inhibition of growth at 10 µM (MDA-MB-231) turn out when `O=C(CN1CCN(c2cc(=O)[nH]c3ccc(F)cc23)CC1)Nc1nc(-c2ccc(Cl)cc2)cs1` was run?
Its inhibition of growth at 10 µM is 16.6%.

And the inhibition of growth at 10 µM (DU-145)?
Its inhibition of growth at 10 µM is 41.1%.

What about the inhibition of growth at 10 µM (U-251) of the same compound?
The inhibition of growth at 10 µM was 37.3%.

And the inhibition of growth at 10 µM (HL-60)?
The inhibition of growth at 10 µM was 38.3%.

What about the inhibition of growth at 10 µM (NCI-H23) of the same compound?
Its inhibition of growth at 10 µM is 28.8%.

And the inhibition of growth at 10 µM (T47D)?
Its inhibition of growth at 10 µM is 73.2%.

What about the inhibition of growth at 10 µM (OVCAR-3) of the same compound?
The inhibition of growth at 10 µM was 16.9%.

What about the inhibition of growth at 10 µM (COLO 205) of the same compound?
Its inhibition of growth at 10 µM is 14.5%.

What about the “growth inhibition (GI)” value (MDA-MB-435) of the same compound?
Its value is “inactive”.

What about the inhibition of growth at 10 µM (HCT-116) of the same compound?
The inhibition of growth at 10 µM was 48%.

And the inhibition of growth at 10 µM (SN12C)?
The inhibition of growth at 10 µM was 36.2%.

What about the inhibition of growth at 10 µM (CCRF-CEM) of the same compound?
The inhibition of growth at 10 µM was 33.3%.

And the inhibition of growth at 10 µM (OVCAR-4)?
The inhibition of growth at 10 µM was 39.1%.

And the inhibition of growth at 10 µM (UO-31)?
The inhibition of growth at 10 µM was 38%.

And the inhibition of growth at 10 µM (A549)?
The inhibition of growth at 10 µM was 44.4%.

What about the inhibition of growth at 10 µM (786-0) of the same compound?
Its inhibition of growth at 10 µM is 32.8%.

And the inhibition of growth at 10 µM (SK-MEL-5)?
Its inhibition of growth at 10 µM is 34.6%.

And the inhibition of growth at 10 µM (PC-3)?
The inhibition of growth at 10 µM was 45.1%.

What about the inhibition of growth at 10 µM (ACHN) of the same compound?
The inhibition of growth at 10 µM was 38.5%.

And the inhibition of growth at 10 µM (SR)?
The inhibition of growth at 10 µM was 29.1%.

What about the inhibition of growth at 10 µM (TK-10) of the same compound?
Its inhibition of growth at 10 µM is 34.3%.

What about the inhibition of growth at 10 µM (HT-29) of the same compound?
The inhibition of growth at 10 µM was 25.6%.

What about the inhibition of growth at 10 µM (SW-620) of the same compound?
Its inhibition of growth at 10 µM is 41.2%.

What about the inhibition of growth at 10 µM (OVCAR-8) of the same compound?
Its inhibition of growth at 10 µM is 24%.

And the inhibition of growth at 10 µM (KM12)?
Its inhibition of growth at 10 µM is 30.1%.

And the inhibition of growth at 10 µM (SK-MEL-28)?
The inhibition of growth at 10 µM was 17.3%.

And the inhibition of growth at 10 µM (UACC-62)?
Its inhibition of growth at 10 µM is 32%.

What about the inhibition of growth at 10 µM (RXF 393) of the same compound?
The inhibition of growth at 10 µM was 37.6%.

What about the inhibition of growth at 10 µM (EKVX) of the same compound?
Its inhibition of growth at 10 µM is 43.3%.

What about the inhibition of growth at 10 µM (MOLT-4) of the same compound?
The inhibition of growth at 10 µM was 52.8%.

What about the inhibition of growth at 10 µM (HOP-92) of the same compound?
Its inhibition of growth at 10 µM is 29.7%.

And the inhibition of growth at 10 µM (IGROV-1)?
Its inhibition of growth at 10 µM is 50.8%.

And the inhibition of growth at 10 µM (SNB-75)?
The inhibition of growth at 10 µM was 46.2%.

And the inhibition of growth at 10 µM (Malme-3M)?
The inhibition of growth at 10 µM was 43.3%.

What about the inhibition of growth at 10 µM (SF-295) of the same compound?
The inhibition of growth at 10 µM was 20.4%.

And the inhibition of growth at 10 µM (MCF7)?
The inhibition of growth at 10 µM was 39.7%.

And the inhibition of growth at 10 µM (Hs-578T)?
Its inhibition of growth at 10 µM is 33.5%.

What about the inhibition of growth at 10 µM (K562) of the same compound?
Its inhibition of growth at 10 µM is 44.8%.

And the inhibition of growth at 10 µM (SNB-19)?
Its inhibition of growth at 10 µM is 30.8%.

What about the inhibition of growth at 10 µM (MDA-MB-468) of the same compound?
The inhibition of growth at 10 µM was 51.4%.

And the inhibition of growth at 10 µM (NCI-H226)?
The inhibition of growth at 10 µM was 12.6%.

And the inhibition of growth at 10 µM (NCI-H322M)?
Its inhibition of growth at 10 µM is 21.3%.
